# Calls of active or inactive are those of the source. The calls are words filed in the database; no cut-off is given here.
# Experiments:
# [1] = tested on: Quadruplex DNA; test: Binding affinity to C9orf72 (G4C2)4 G4 quadruplex DNA (unknown origin) assessed as compound-DNA complex formation at pH 7 in 25 degree C by circular dichroism spectroscopy; type: nucleic-acid assay
# Procedure, shortened: (§1)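 G4 at 15 μM mixed with compound at 1:10 molar ratio, pH 6 or pH 7. CD spectra recorded at 25 °C in a 1 mm quartz cuvette as the mean of three scans, buffer subtracted.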
# [2] = tested on: Erythrocyte; test: Hemolytic activity in rabbit RBC assessed as hemolysis at 250 to 1000 ug/ml incubated for 1 hr by microtiter plate method; type: toxicity, cell-based, Oryctolagus cuniculus; settings: DDE = dose-dependent effect, dose 250-1000 µg/ml
# Procedure, shortened: (§2)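 Fresh rabbit red cells washed in PBS and used as a 2% suspension. Compounds diluted in PBS to final 250, 500 and 1000 μg/mL, mixed with an equal volume of cells, incubated 1 h at 37 °C. After centrifugation, supernatant absorbance read at 570 nm. Controls: 10% Triton X-100 (positive), 1% DMSO in PBS (negative). n = 3 preparations.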
# [3] = target: Quadruplex DNA; test: Binding affinity to 3'-FAM labeled C9orf72 (G4C2)4 G4 quadruplex DNA (unknown origin) assessed as decrease in fluorescence intensity by fluorescence intensity assay; type: nucleic-acid assay
# Procedure, shortened: (§3)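 3'-FAM-labelled DNA (G4C2)4 G4 or RNA (G4C2)2 G4 annealed at 98 °C for 10 min in 10 mM K+ buffer (8 mM KCl, 2 mM KH2PO4, pH 6.8), 1 μM final, slowly cooled. Compound titrated 0.1–10 mM in same buffer at room temperature. Fluorescence read at ex/em 470/520 nm. KD from nonlinear one-site specific binding fit with Hill slope.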
# [4] = tested on: Quadruplex DNA; test: Binding affinity to C9orf72 (G4C2)2 G4 quadruplex RNA (unknown origin) assessed as compound-DNA complex formation at pH 7 in 25 degree C by circular dichroism spectroscopy; type: nucleic-acid assay; procedure, shortened: as §1
# [5] = tested on: Quadruplex DNA; test: Stabilization of C9orf72 (G4C2)4 G4 quadruplex DNA (unknown origin) assessed as thermal stability by measuring melting temperature at pH 7 by circular dichroism spectroscopy; type: nucleic-acid assay
# Procedure, shortened: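 G4 at 15 μM with compound at 1:10 molar ratio, pH 7. CD signal followed from 25 to 95 °C at 1 °C/min at one wavelength (290 nm for DNA G4). Absorbance normalised as (Abst − min)/(max − min), then fitted to a Boltzmann sigmoid.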
# [6] = tested on: HT-22; test: Neuroprotective activity in retinoic acid and cAMP differentiated mouse HT-22 cells assessed as decrease in glutamate induced cellular ROS level incubated for 1 hrs by DCFH-DA based […]; type: functional, cell-based; settings: DDE = dose-dependent effect
# Procedure, shortened: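 HT22 cells differentiated for 48 h with 10 μM retinoic acid and 500 μM cAMP in DMEM with 0.5% FBS. 5 mM L-glutamate given for 24 h, then 10 μM DCFH-DA loaded for 30 min at 37 °C and washed off. Compounds at 2 μg/mL added for 1 h; Rosup served as positive control. DCF read at 488/525 nm on a plate reader. n = 18–42 wells from three batches.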
# [7] = tested on: Quadruplex DNA; test: Binding affinity to C9orf72 (G4C2)4 G4 quadruplex DNA (unknown origin) assessed as change in chemical shift at pH 7 in 25 to 45 degree C by one-dimensional 1H-NMR analysis; type: nucleic-acid assay
# Procedure, shortened: (§4)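 Oligos (100 μM) annealed at 95 °C for 15 min, cooled slowly overnight in 70 mM KCl, 20 mM potassium phosphate, pH 7.0. NMR samples held 0.1 mM DNA or RNA. Compounds from ~50 mM DMSO-d6 stocks, titrated at G4:compound ratios 1:1 to 1:10 (RNA 1:3, 1:5, 1:10). Imino-region 1D 1H spectra at 25 °C; further spectra at pH 6 and 7, at 25, 35 and 45 °C.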
# [8] = tested on: Quadruplex DNA; test: Binding affinity to C9orf72 (G4C2)2 G4 quadruplex RNA (unknown origin) assessed as compound-DNA complex formation at pH 6 in 25 degree C by circular dichroism spectroscopy; type: nucleic-acid assay; procedure, shortened: as §1
# [9] = tested on: Quadruplex DNA; test: Binding affinity to C9orf72 (G4C2)4 G4 quadruplex DNA (unknown origin) assessed as compound-DNA complex formation at pH 6 in 25 degree C by circular dichroism spectroscopy; type: nucleic-acid assay; procedure, shortened: as §1
# [10] = tested on: Quadruplex DNA; test: Binding affinity to C9orf72 (G4C2)4 G4 quadruplex DNA (unknown origin) assessed as change in chemical shift at pH 6 in 25 to 45 degree C by one-dimensional 1H-NMR analysis; type: nucleic-acid assay; procedure, shortened: as §4
# [11] = Permeability of compound in PBS buffer at 500 uM incubated for 18 hrs by PAMPA assay; type: ADME
# Procedure, shortened: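 PAMPA: donor membrane coated with 4% lecithin in dodecane. 500 μM compound added to duplicate donor wells over PBS acceptor wells, incubated 18 h at 37 °C. Acceptor solution scanned 200–500 nm to find peak absorbance, referenced to equilibrium standards and a DMSO/PBS blank. n = 5.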
# [12] = tested on: HEK-293T; test: Cytotoxicity in human HEK293T cells assessed as reduction in cell viability upto 0.1 ug/ml incubated for 24 hrs by MTT assay; type: toxicity, cell-based; settings: dose < 0.1 µg/ml
# Procedure, shortened: (§5)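 HEK293T cells seeded at 5 × 10^3 per well, grown 24 h in DMEM with 10% FBS. Compounds in DMSO added at 0.1, 1 and 10 μg/mL for 24 h. MTT (5 mg/mL stock) added for 4 h at 37 °C, formazan dissolved in DMSO, absorbance read at 570 nm. n = 4 culture batches.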
# [13] = tested on: Quadruplex DNA; test: Binding affinity to C9orf72 (G4C2)4 G4 quadruplex DNA (unknown origin) assessed as change in chemical shift by one-dimensional 1H-NMR analysis; type: nucleic-acid assay; procedure, shortened: as §4
# [14] = tested on: Quadruplex DNA; test: Binding affinity to C9orf72 (G4C2)2 G4 quadruplex RNA (unknown origin) assessed as change in chemical shift by one-dimensional 1H-NMR analysis; type: nucleic-acid assay; procedure, shortened: as §4
# [15] = tested on: Quadruplex DNA; test: Binding affinity to C9orf72 (G4C2)2 G4 quadruplex DNA (unknown origin) assessed as change in chemical shift by one-dimensional 1H-NMR analysis; type: nucleic-acid assay
# Procedure, shortened: (§6)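 Oligonucleotide annealed at 100 μM by heating to 95 °C for 15 min, then cooled slowly to room temperature overnight in 70 mM KCl, 20 mM potassium phosphate, pH 7.0. NMR samples held 0.1 mM G4 in the same buffer. Compound stocks were about 50 mM in DMSO-d6. Titrated into G4; imino-region 1D 1H spectra recorded at 25 °C and compared with G4-only and DMSO control spectra.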
# [16] = tested on: Quadruplex DNA; test: Binding affinity to human telomeric htel21-T18 (d[(GGGTTA)2GGGTTTGGG]) G4 quadruplex DNA assessed as change in chemical shift by one-dimensional 1H-NMR analysis; type: nucleic-acid assay; procedure, shortened: as §6
# [17] = tested on: Drosophila; test: Inhibition of eye degeneration in GMR-GAL4-(G4C2)29 Drosophila expressing (G4C2)29 in eyes C9orf72 ALS/FTD model assessed as reflective eyes at 100 uM, po incubated 7 day by stereomicroscopy; type: functional, organism-based
# Procedure, shortened: (§7)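 Parent flies crossed on solid food containing compound at 100 μM, DMSO vehicle. F1 larvae fed continuously until eclosion, then moved to compound-free food. Eyes of day-7 adults imaged by CCD camera on a stereomicroscope, with SEM of heads. Affected and total eye area measured to give degeneration ratio. n = 7–18 flies.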
# [18] = tested on: Drosophila; test: Inhibition of eye degeneration in GMR-GAL4-(G4C2)29 Drosophila expressing (G4C2)29 in eyes C9orf72 ALS/FTD model assessed as smoothening of eyes at 100 uM, po incubated 7 day by stereomicroscopy; type: functional, organism-based; procedure, shortened: as §7
# [19] = Inhibition of locomotor deficit in OK371-GAL4-(G4C2)29 Drosophila expressing (G4C2)29 in motor neuron C9orf72 ALS/FTD model assessed as reduction in flies staying at the bottom of flask at 100 uM, po during larval stage by climbing assay relative to control (Rvb= 18.25%); type: functional; design: scale not given: the % may be the effect or the level left
# Procedure, shortened: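 Compound at 100 μM in solid food, DMSO vehicle, given from parental cross until F1 eclosion, then regular food. Climbing test on 7-day-old adults: percentage of flies remaining below 2 cm of the tube at 25 s. n = 8 experimental batches.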
# [20] = tested on: HEK-293T; test: Cytotoxicity in human HEK293T cells assessed as reduction in cell viability upto 10 ug/ml incubated for 24 hrs by MTT assay; type: toxicity, cell-based; settings: dose < 10 µg/ml; procedure, shortened: as §5
# [21] = target: Quadruplex DNA; test: Binding affinity to 3'-FAM labeled C9orf72 (G4C2)2 G4 quadruplex RNA (unknown origin) assessed as decrease in fluorescence intensity by fluorescence intensity assay; type: nucleic-acid assay; procedure, shortened: as §3
# [22] = tested on: Drosophila; test: Inhibition of eye degeneration in GMR-GAL4-(G4C2)29 Drosophila expressing (G4C2)29 in eyes C9orf72 ALS/FTD model assessed as reduction in rough-eye phenotype at 100 uM, po incubated 7 day by stereomicroscopy; type: functional, organism-based; procedure, shortened: as §7
# [23] = tested on: Erythrocyte; test: Hemolytic activity in rabbit RBC assessed as hemolysis at 1000 ug/ml incubated for 1 hr by microtiter plate method; type: toxicity, cell-based, Oryctolagus cuniculus; settings: dose 1000 µg/ml; procedure, shortened: as §2
# [24] = tested on: N2a; test: Neuroprotective activity in mouse Neuro2a cells transfected DNA (G4C2)29 C9orf 72 ALS/FTD cell model assessed as increase in cell viability at 1 ug/ml by DAPI staining based immunofluorescence analysis; type: functional; settings: dose 1.0 µg/ml
# [25] = tested on: N2a; test: Neuroprotective activity in mouse Neuro2a cells transfected DNA (G4C2)29 C9orf 72 ALS/FTD cell model assessed as reduction in G4C2 RNA foci at 1 ug/ml incubated for 2 days by DAPI staining based immunofluorescence analysis; type: functional; settings: dose 1.0 µg/ml, time 2.0 day
# Procedure, shortened: (§8)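 Neuro2a cells on coverslips transfected with a pHR-Tre3G-29xGGGGCC-12xMS2 plasmid, then treated with compound at 1 μg/mL for 2 days. Fixed in 4% PFA and permeabilised. Hybridised 3 h at 46 °C with Cy3-labelled G4C2-target and Cy5-labelled CAGG probes, co-stained for hnRNP H, DAPI counterstain. Foci per cell counted by confocal microscopy; n = 17–25 coverslips from three batches.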
# [26] = tested on: N2a; test: Neuroprotective activity in mouse Neuro2a cells transfected DNA (G4C2)29 C9orf 72 ALS/FTD cell model assessed as CAGG RNA foci abundance at 1 ug/ml incubated for 2 days by DAPI staining based immunofluorescence analysis; type: functional; settings: dose 1.0 µg/ml, time 2.0 day; procedure, shortened: as §8
Structure (SMILES),Activity [1],Kd [3],Activity [4],Activity [5],Activity [6],Activity [7],Activity [8],Activity [9],Activity [10],permeability [11],Activity [13],Activity [14],Activity [17],Activity [18],Activity [19],Activity [20],Activity [22],Activity [23],Activity [24],Activity [25],also measured
COc1c2c(c(O)c3c(=O)c4cccc(O[C@@H]5OC(C(=O)O)=C[C@H](O)[C@H]5O)c4oc13)-c1c(cc(CC(C)=O)c(C(=O)O)c1O)CC2,Active,3000 µM,Active,Active,Dde,Active,Active,Active,Active,Permeable,Active,–,–,–,–,–,–,–,–,–,Activity [2]: Dde; Activity [12]: Toxic
CC12CC3CC(C)(C1)CC(N)(C3)C2 [MEMANTINE],–,–,–,–,–,–,–,–,–,Permeable,–,–,–,–,–,–,–,–,–,–,–
N=C(N)c1ccc(-c2ccc(-c3ccc(-c4ccc(C(=N)N)cn4)o3)o2)nc1,–,–,–,–,–,–,–,–,–,Impermeable,Active,Active,–,–,–,–,–,–,–,–,Activity [15]: Active; Activity [16]: Active
CC(=O)Cc1cc2c(c(O)c1C(=O)O)-c1c(c(O)c3oc4c(O[C@@H]5OC(C(=O)O)=C[C@H](O)[C@H]5O)cccc4c(=O)c3c1O)CC2,Active,2200 µM,Active,Active,Dde,Active,Active,Active,Active,Permeable,Active,Active,Active,Active,5.125%,Non-Toxic,Active,Non-Toxic,Active,Active,Kd [21]: 3000 µM
CC(=O)Cc1cc2c(c(O)c1C(=O)O)-c1c(c(O)c3oc4c(O[C@@H]5O[C@H](C(=O)O)[C@@H](O)[C@H](O)[C@H]5O)cccc4c(=O)c3c1O)CC2,Active,2800 µM,Active,Active,Dde,Active,Active,Active,Active,Permeable,Active,–,Active,Active,10.625%,Non-Toxic,Active,Non-Toxic,Active,Active,Activity [26]: Active

# Reference: ChEMBL document CHEMBL5108069, “Selective C9orf72 G-Quadruplex-Binding Small Molecules Ameliorate Pathological Signatures of ALS/FTD Models” (J Med Chem, 2022)
